According to ChEMBL document CHEMBL1127440, “Structure-affinity relationship studies on 5-HT1A receptor ligands. 2. Heterobicyclic phenylpiperazines with N4-aralkyl substituents” (J Med Chem, 1994):

Each compound was assayed against T1, 5-hydroxytryptamine receptor 1A (Rattus norvegicus, UniProt P19327) (assay: Binding affinity to displace [3H]2-(di-N-propylamino)-8-hydroxy-tetralin from 5-hydroxytryptamine 1A (5-HT1A) receptor in rat frontal cortex homogenates).
T1 sequence (P19327 whole entry): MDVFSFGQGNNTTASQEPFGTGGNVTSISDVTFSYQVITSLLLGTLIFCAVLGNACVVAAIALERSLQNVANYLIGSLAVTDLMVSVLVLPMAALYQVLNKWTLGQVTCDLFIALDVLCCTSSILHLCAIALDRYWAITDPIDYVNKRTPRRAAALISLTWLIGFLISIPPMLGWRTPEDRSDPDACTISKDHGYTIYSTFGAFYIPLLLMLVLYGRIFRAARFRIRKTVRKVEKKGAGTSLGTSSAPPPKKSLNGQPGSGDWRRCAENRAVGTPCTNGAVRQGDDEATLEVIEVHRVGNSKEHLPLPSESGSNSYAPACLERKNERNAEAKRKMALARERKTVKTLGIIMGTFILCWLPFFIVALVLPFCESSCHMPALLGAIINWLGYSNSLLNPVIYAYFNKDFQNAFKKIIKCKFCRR
Format: tissue-based
Method in brief: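 Rat frontal cortex homogenate; [3H]-8-OH-DPAT displaced from specific 5-HT1A sites. Each compound was tested at four to six concentrations in triplicate per assay. Three to six independent assays were run per compound. Ki ± SEM (nM) reported.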
`c1ccc2c(c1)OCC(CN1CCN(c3cccc4ccoc34)CC1)O2` (stereo not drawn) was tested, and the Ki was 5.8 nM. Work on `c1ccc(OCCCN2CCN(c3cccc4c3OCCO4)CC2)cc1` yielded a Ki of 0.95 nM. Work on `c1ccc(CCCCN2CCN(c3cccc4c3OCCO4)CC2)cc1` yielded a Ki of 0.32 nM. Work on `O=C(CCCN1CCN(c2cccc3ccoc23)CC1)c1ccc(F)cc1` yielded a Ki of 1 nM. For `c1ccc2c(c1)OCC(CN1CCN(c3cccc4c3OCCO4)CC1)O2` (stereo not drawn), the Ki was 4 nM. Compound `c1ccc(OCCN2CCN(c3cccc4c3OCCO4)CC2)cc1` has a Ki of 0.73 nM. `O=C(NCCN1CCN(c2cccc3ccoc23)CC1)c1ccc(F)cc1` gave a Ki of 0.15 nM. `c1ccc(OCCCN2CCN(c3cccc4ccoc34)CC2)cc1` showed a Ki of 0.85 nM. Work on `c1ccc(CCN2CCN(c3cccc4c3OCCO4)CC2)cc1` yielded a Ki of 0.47 nM. Work on `c1ccc(CCN2CCN(c3cccc4ccoc34)CC2)cc1` yielded a Ki of 0.37 nM. `c1ccc(CN2CCN(c3cccc4c3OCCO4)CC2)cc1` showed a Ki of 28 nM. `O=C(NCCN1CCN(c2cccc3c2OCCO3)CC1)c1ccc(F)cc1` was tested, and the Ki was 0.3 nM. For `c1ccc(CN2CCN(c3cccc4ccoc34)CC2)cc1`, the Ki was 22 nM. `O=C(CCCN1CCN(c2cccc3c2OCCO3)CC1)c1ccc(F)cc1` gave a Ki of 1.4 nM. With `O=C(CCCN1CCN(c2cccc3c2OCCO3)CC1)c1ccccc1` the Ki was 0.67 nM. `c1ccc(OCCN2CCN(c3cccc4ccoc34)CC2)cc1` was tested, and the Ki was 0.46 nM. `O=C(NCCN1CCN(c2cccc3c2OCCO3)CC1)C1CCCCC1` gave a Ki of 0.44 nM. `O=C(NCCN1CCN(c2cccc3ccoc23)CC1)C1CCCCC1` showed a Ki of 0.2 nM.
